Bioassay records (PubChem)
Hits are enriched below; roughly 2.9% of the tested compounds scored in any of these assays.
DENV2 CPE rescue = inhibitors of DENV2 cytopathic effect | DENV2-infected cells, cytopathic effect rescue, plate reader | CPE inhibition, % at 9.99 µM | 1.7% of 350,000 active | AID 651640; in the data active = CPE inhibition above about 20%, passing the limit was not always enough; inconclusive = no clear call, values can overlap the other calls; tested in BHK-21 cells;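 note: 0% = median of neutral control wells and 100% = median of positive control wells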
E-selectin induc = induces E-selectin expression in human endothelial cells; 0.37% of 260,000 active; activation, % at 7.58 µM; HUVEC E-selectin immunofluorescence imaging; normalized: neutral wells 0, TNF-alpha wells 100; P16581; AID 686992;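 active = mean E-selectin-positive cell signal at least 10% of the positive control, reached in at least 60% of replicates, without over 20% cell loss; inconclusive = no rule given, readout overlaps actives, possibly toxicity-flagged; inactive = the rest, including those meeting only one limit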
Target sequence (P16581 whole entry, looked up): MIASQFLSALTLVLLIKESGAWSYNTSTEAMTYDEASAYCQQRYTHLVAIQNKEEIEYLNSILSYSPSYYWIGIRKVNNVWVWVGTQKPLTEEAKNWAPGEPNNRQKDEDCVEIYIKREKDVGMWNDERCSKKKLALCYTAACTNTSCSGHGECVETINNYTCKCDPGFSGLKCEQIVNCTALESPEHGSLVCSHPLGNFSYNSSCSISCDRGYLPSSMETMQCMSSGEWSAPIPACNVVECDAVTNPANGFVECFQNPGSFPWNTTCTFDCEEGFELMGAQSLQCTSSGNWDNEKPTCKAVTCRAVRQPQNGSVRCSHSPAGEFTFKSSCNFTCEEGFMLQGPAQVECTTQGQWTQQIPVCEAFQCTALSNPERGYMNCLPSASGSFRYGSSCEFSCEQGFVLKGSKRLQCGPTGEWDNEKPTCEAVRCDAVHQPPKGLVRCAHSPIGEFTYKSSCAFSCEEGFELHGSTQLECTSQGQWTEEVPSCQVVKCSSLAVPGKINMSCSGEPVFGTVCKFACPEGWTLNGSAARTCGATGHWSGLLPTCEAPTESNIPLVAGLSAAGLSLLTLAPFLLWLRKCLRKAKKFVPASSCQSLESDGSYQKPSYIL
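Assay system: HUVEC primary endothelial cells. Input: 3,000 HUVEC seeded per well. Doses: one compound dose added by pin transfer. Read-out basis: % PE-positive cells. Benchmarks: TNF-alpha high, DMSO low. Detection: immunofluorescence imaging. Buffer or medium: EGM-2, gelatin.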
SIRT5 inh = sirtuin-5 (human) deacylase inhibition. Purified SirT5, succinyl-peptide AMC, trypsin-coupled fluorescence. Q9NXA8. 1.1% of 330,000 active. AID 652115. inhibition, % at 15 µM; in the data active = inhibition above about 15%; inconclusive = no clear call, values can overlap the other calls
* marks the source's active call; other numbers are inactive results; ? = inconclusive; / = not tested or not shown; ! = not active in a repeat.

SMILES	DENV2 CPE rescue	E-selectin induc	SIRT5 inh
CC(=O)N1CC(C)Sc2ccc(S(=O)(=O)N3CCCCC3)cc21 (centres undefined)	13	0	-4
CCCc1cn(CC[C@@H]2CC[C@@H](NC(=O)C3CCCCC3)[C@@H](CO)O2)nn1	-4	0	-2
COCCOC(=O)N1C(=O)[C@@]2(c3cc(C#CCCO)ccc31)[C@H](C(N)=O)[C@H]1C(=O)O[C@H](c3ccccc3)[C@H](c3ccccc3)N1[C@@H]2c1ccc(OCCO)cc1	1	/	-1
Cc1ccc(CN(C)C[C@H]2OCc3cn(nn3)CCCC(=O)N([C@H](C)CO)C[C@H]2C)cc1	6	0	1
COc1ccc(S(=O)(=O)N(C)C[C@H]2Oc3c(NC(=O)Nc4ccc(C(F)(F)F)cc4)cccc3C(=O)N([C@H](C)CO)C[C@@H]2C)cc1	21*	/	8
C[C@@H]1CN([C@H](C)CO)C(=O)CCCn2nncc2CO[C@H]1CN(C)C(=O)Nc1cccc2ccccc12	-13	0	76*
CCCCOCCCNC(=O)C[C@H]1C[C@@]2(C(=O)OC)C(=C[C@H](C3CCCC3)O[C@@H]2C)N(Cc2ccccc2)C1=O	-2	0	/
O=C(CNC(=O)c1ccccc1)OCC(=O)c1ccccc1Cl	28*	0	0
COc1ccc(NC(=O)N(C)C[C@@H]2Oc3ccc(NC(=O)Nc4cccc5ccccc45)cc3CC(=O)N([C@H](C)CO)C[C@@H]2C)cc1	3	0	-2
C[C@H]1CN([C@@H](C)CO)C(=O)Cc2cc(NC(=O)Cc3ccccc3)ccc2O[C@@H]1CN(C)Cc1ccncc1	23*	7	-15
CC(=O)Nc1ccc(CN2CCCCCC2)cc1	-2	/	-1
COc1ccc(S(=O)(=O)N(C)C)cc1NC(=O)CN1C(=O)NC2(CCCC2)C1=O	-5	/	-2
COc1ccc(S(=O)(=O)N[C@H]2CC[C@@H](CCNC(=O)CN3CCOCC3)O[C@H]2CO)cc1	94*	0	2
Cc1noc(C)c1S(=O)(=O)Nc1ccc2c(c1)C(=O)N([C@@H](C)CO)C[C@H](C)[C@@H](CN(C)Cc1ccc(C(F)(F)F)cc1)OCCCC[C@H](C)O2	-12	0	24*!
CCCn1c(SCC(=O)NC)nc2sc3c(c2c1=O)CCC3	0	0	-6
C[C@@H]1CCCCO[C@@H](CN(C)S(=O)(=O)c2cccs2)[C@@H](C)CN([C@H](C)CO)C(=O)c2cc(NS(=O)(=O)c3cccs3)ccc2O1	19	0	1
CC(O)Cc1cn(CC(=O)N2CCN(C(=O)OC(C)(C)C)CC2)nn1 (centres undefined)	3	0	/
CNC[C@@H]1Oc2cc(C#C[C@@H](C)O)ccc2S(=O)(=O)N([C@@H](C)CO)C[C@H]1C	19	0	-18
Cc1noc(C)c1NC(=O)Nc1ccc2c(c1)C(=O)N([C@@H](C)CO)C[C@@H](C)[C@@H](CN(C)C(=O)Nc1ccc(C(F)(F)F)cc1)O2	32*	0	4
COc1ccc(S(=O)(=O)Nc2ccc3c(c2)C(=O)N([C@@H](C)CO)C[C@@H](C)[C@H](CN(C)S(=O)(=O)c2ccc(F)cc2)OCCCC[C@H](C)O3)cc1	0	0	8
CCOC(=O)CC1CCCCN1C(=O)c1ccc2oc(CCc3ccccc3)nc2c1 (centres undefined)	-5	1	14
O=C(O)CSC1CC(=O)N(c2ccc(F)cc2)C1=O (centres undefined)	9	0	0
COc1ccc(OS(=O)(=O)Cc2ccccc2)cc1	-9	0	0
CNC[C@@H]1Oc2ncc(-c3cccc(F)c3)cc2C(=O)N([C@@H](C)CO)C[C@@H]1C	25*	0	-3
CCOC(=O)C1=C[C@@H](C(C)(C)C)N(S(=O)(=O)c2ccc([N+](=O)[O-])cc2)[C@H]1c1cccc(Cl)c1	-1	0	/
SMILES	DENV2 CPE rescue	E-selectin induc	SIRT5 inh
COc1ccc(NC(=O)NC2(C(=O)N3CCN4CCCC4C3)CCCCC2)cc1 (centres undefined)	3	0	-4
CN(C)CCCNC(=O)N1c2ccccc2Sc2ccccc21	2	/	-2
COc1ccc(/C=C2/SC(=O)N(CCC(=O)Nc3ccccc3)C2=O)cc1OC	-3	0	-3
C[C@@H]1CN([C@H](C)CO)C(=O)c2cccc(NC(=O)Nc3ccc(F)cc3)c2O[C@H]1CN(C)Cc1ccc(C(F)(F)F)cc1	/	2	-1
COc1ccc(CN(C)C[C@@H]2Oc3ccc(NS(=O)(=O)c4cccs4)cc3C(=O)N([C@@H](C)CO)C[C@H]2C)cc1	32*	-9	4
CN(C)c1cccc(Nc2ccc(-c3ccc(OC(F)(F)F)cc3)cn2)c1	/	0	/
CC1CCC(NC(=O)C(=O)Nc2ccc3c(c2)OCO3)CC1 (centres undefined)	-2	0	-5
O=C(Cc1ccc([N+](=O)[O-])cc1)NCc1ccccn1	-9	0	-4
C[C@@H]1CN([C@@H](C)CO)C(=O)Cc2cc(NC(=O)CCC(F)(F)F)ccc2O[C@H]1CN(C)Cc1ccc(Oc2ccccc2)cc1	1	17	22*
N#Cc1ccc(-c2ccc([C@@H]3[C@@H]4CN(Cc5cocn5)C[C@H]3N4)cc2)cc1	99*	0	/
O=C(NCc1cccnc1)c1ccc(-c2cc3ccccc3oc2=O)cc1	1	0	-3
COCCNC(=O)C[C@@H]1C[C@@H]2c3cc(NC(=O)C4CCOCC4)ccc3O[C@@H]2[C@@H](CO)O1	5	0	3
CC1(C)C(=O)Nc2ccccc2N1C(=O)CSc1nc(-c2ccccc2)cs1	-4	0	-3
O=C(CCN1C(=O)/C(=C/c2ccco2)SC1=S)Nc1ccc(C(=O)O)c(O)c1	5	1	50*
CC(C)c1csc(CN2CCCC(CCC(=O)NCc3ccccc3F)C2)n1 (centres undefined)	/	0	-4
COc1ccc(CN2[C@@H](CO)[C@@H]3c4ccccc4NC[C@@H]32)cc1	66*	0	-2
C[C@@H]1CN([C@@H](C)CO)C(=O)Cc2cc(NS(=O)(=O)c3cn(C)cn3)ccc2O[C@H]1CN(C)Cc1ccccc1	25*	2	1
CCCCn1nc(C(=O)N(CCOC)c2c(N)n(CCCC)c(=O)[nH]c2=O)c2ccccc2c1=O	-8	1	4
O=C(COc1ccccc1)N1CCN(c2ccc([N+](=O)[O-])c(N3CCCCC3)c2)CC1	4	/	1
O=C(CN1CCN(Cc2ccccc2)CC1)NNC(=O)c1ccccc1	26*	1	-5
C[C@H]1CN([C@@H](C)CO)C(=O)c2cc(C#CCN(C)C)cnc2O[C@@H]1CN(C)C(=O)c1ccc(F)cc1	-1	0	7
C#CCNC(=O)C[C@@H]1C[C@@]2(C(=O)OCC)CCC=C2N(Cc2ccc(Cl)cc2Cl)C1=O	-1	/	0
COc1ccc(S(=O)(=O)N(C)C[C@@H]2Oc3ccc(NC(=O)CCCN(C)C)cc3C(=O)N([C@H](C)CO)C[C@@H]2C)cc1	16	24	0
Cc1ccc(C(NC(=O)NN2CCN(C)CC2)C(Cl)Cl)cc1F (centres undefined)	-8	/	-1
CN(Cc1ccon1)Cc1cn[nH]c1-c1ccc(-c2ccccc2)cc1	/	/	-6
SMILES	DENV2 CPE rescue	E-selectin induc	SIRT5 inh
CCN(C(=O)CSc1nnc(-c2ccc(OC)cc2)n1N)c1c(N)n(Cc2ccccc2)c(=O)[nH]c1=O	-5	1	-5
COc1ccc(NC(=O)N2CCCCN3[C@H](CO)[C@H](c4ccc(C#Cc5ccccc5)cc4)[C@H]3C2)cc1	7	/	7
O=C(NCC1CCCCC1)c1ccc([N+](=O)[O-])cc1	-5	/	/
CC12CC(c3ccccc3O1)C(/C(N)=N/NC(=O)c1ccc(F)cc1)C(=O)N2 (centres undefined)	-2	/	16*
CN(C)C(=O)C[C@@H]1CC[C@@H]2[C@H](COc3ccc(NC(=O)c4ccc(F)c(F)c4)cc3C(=O)N2C)O1	-10	0	16*
COc1ccc(S(=O)(=O)Nc2ccc3c(c2)C(=O)N([C@H](C)CO)C[C@H](C)[C@@H](CN(C)C)O3)cc1	69*	-4	-3
C[C@@H]1COc2cccc(NC3CC3)c2S(=O)(=O)N1	12	0	-2
N#C[C@@H]1[C@@H](c2ccccc2-c2cccc(F)c2)[C@@H](CO)N1C(=O)NC1CCCCC1	2	0	-10
